NS3 helicase inh: HCV NS3 helicase inhibition | 290,000 compounds, 0.56% hits | NS3 helicase DNA unwinding, Cy5 molecular beacon fluorescence | inhibition, % at 10.9 µM | AID 1800;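 active means inhibition above the mean of all tested compounds plus 3 SD, set per campaign, cut at about 35% in these data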
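Compound dosing – single dose, 10.9 µM nominal final, DMSO 0.8% final · System – NS3 helicase fragment of HCV · Buffer or medium – MOPS pH 6.5, MgCl2, DTT, Tween20, BSA · Signal – Cy5 beacon fluorescence read at start and 1 h · Also added – annealed dual-labelled DNA beacon duplex, ATP-started · Schedule – 1 h at 25 °C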
M18AAP inhibitor: PfM18AAP enzyme inhibition. recombinant PfM18AAP, H-Glu-NHMec fluorogenic cleavage. inhibition, % at 7.35 µM. 290,000 compounds, 1.2% hits. AID 1822;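 active means inhibition above the campaign mean inhibition over all tested compounds plus 3 SD, cut at about 28% in these data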
HCV core dimer: blocks dimerization of HCV core protein | inhibition, % at 5 µM | TR-FRET GST/Flag-core106 dimerization, 1536-well | 300,000 compounds, 0.33% hits;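 active means inhibition above the mean of all tested compounds plus 3 SD, set per screening campaign, cut at about 45% in these data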
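Assay system: Tagged HCV core106 pair (GST and Flag) | Buffer or medium: KF-containing HEPES buffer, pH 7.45, DTT, CHAPS, BSA | Also added: Eu donor and XL665 acceptor anti-tag antibodies | Dosing: One concentration, 5 µM, in 0.5% DMSO | Timing: 4 h at 22.5 °C | Technique: TR-FRET 671 and 617 nm emission | Repeats: Singlicate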
ALR inh: inhibitors of human sulfhydryl oxidase ALR | P55789 | 290,000 compounds, 3.8% hits | inhibition, % (no concentration beside the values) | purified ALR, DTT oxidation, H2O2 HRP-luminol luminescence | AID 485317;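 active means mean replicate inhibition above about 79%, with every replicate also reaching it, limit read from the data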
Target sequence (P55789 whole entry, looked up): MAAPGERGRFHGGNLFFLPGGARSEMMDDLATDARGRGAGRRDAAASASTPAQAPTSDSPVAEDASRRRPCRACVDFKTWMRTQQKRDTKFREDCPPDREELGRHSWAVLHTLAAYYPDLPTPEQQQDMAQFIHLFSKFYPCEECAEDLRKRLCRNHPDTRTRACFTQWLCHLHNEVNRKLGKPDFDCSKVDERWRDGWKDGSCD
ZTA DNA inh: ZTA (EBV) inhibition in EBNA-1 counter-screen | AID 2234 | ZTA-DNA binding, fluorescence polarization | inhibition, % at 11 µM | 320,000 compounds, 0.15% hits; in the data active means inhibition above about 33%
Target sequence (P03206 whole entry, looked up): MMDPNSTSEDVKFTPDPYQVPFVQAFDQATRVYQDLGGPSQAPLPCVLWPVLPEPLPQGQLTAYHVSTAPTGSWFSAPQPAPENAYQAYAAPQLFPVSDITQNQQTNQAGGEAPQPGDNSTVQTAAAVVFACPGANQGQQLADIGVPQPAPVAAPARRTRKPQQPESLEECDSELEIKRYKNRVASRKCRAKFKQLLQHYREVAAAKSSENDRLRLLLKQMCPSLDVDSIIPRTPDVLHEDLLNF
EBNA-1 inhibitor: blocks EBNA-1 binding to DNA. EBNA-1 DNA binding, fluorescence polarization. inhibition, % at 14.8 µM. 300,000 compounds, 0.34% hits. AID 1950; in the data active means inhibition above about 28%
Each line names hits and unclear results; the compound was inactive in the other large screens. Sampled rows, rich in hits. Any-hit rate of the full collection: about 5.2%.

CCN(CC)c1nc2c(c(=O)[nH]c(=O)n2C)n1CCCc1ccccc1	none
COc1cc(NS(=O)(=O)c2ccc(NC(=O)/C=C/c3cccc([N+](=O)[O-])c3)cc2)ncn1	ALR inh 89
Cc1cccc(COc2ccc(/C=C3/C(=O)N(C)C(=S)N3C)cc2)c1	none
O=C(NCCCn1ccnc1)C(=O)NCC(c1ccco1)N1CCN(c2ccccc2)CC1 (stereo not given)	ALR inh 99
Cc1cc(N2CCN(C/C=C/c3ccccc3)CC2)n2ncnc2n1	none
Oc1ccc(-c2nc3ncccn3c2Nc2ccc3c(c2)OCO3)cc1	ALR inh 99
O=C(Nc1nc2cc3c(cc2s1)OCCO3)c1ccncc1	none
Cc1cc(NC(=O)c2sc(Nc3ccc(F)cc3)nc2N)no1	ALR inh 97
O=C(O)c1ccc(-n2c(/C=C/c3ccccc3)nc3ccccc3c2=O)cc1	ALR inh 99
O=C(OCC(O)CO)c1ccccc1Nc1ccnc2cc(Cl)ccc12 (stereo not given)	none (no result: NS3 helicase inh, M18AAP inhibitor, ALR inh)
NCCCC[C@@H](C(=O)N1CCNCC1)n1cc([C@@H](N)CC(N)=O)nn1	none (no result: NS3 helicase inh, M18AAP inhibitor)
COc1ccc(NC2c3ccccc3C(=O)N2Cc2ccco2)cc1OC (stereo not given)	ALR inh 99.6
O=C(N/N=C/c1ccc(O)cc1)c1ccc(NC(=O)c2ccccc2Br)cc1	ALR inh 79.4
CCc1ccc(-c2nc(CS(=O)CC(=O)NCCc3ccccc3)c(C)o2)cc1 (stereo not given)	ALR inh 99.2
CCc1nc(SCC(=O)NC2CCCC2)c2c(=O)n(C)c(=O)n(C)c2n1	none
Cc1cc(C(=O)NNC(=O)C(C)(C)Oc2ccc(Cl)cc2)c(C)o1	none (no result: NS3 helicase inh, M18AAP inhibitor, HCV core dimer, ZTA DNA inh, EBNA-1 inhibitor)
Cc1ccc(-c2ccc(=O)n(CCC(=O)N3CCN(c4cccc(C)c4)C(C)C3)n2)cc1 (stereo not given)	none
Nc1cccc(-c2nc3ccccc3s2)c1	ALR inh 99
Cc1cc(O)ccc1NS(=O)(=O)c1ccc2c3c(cccc13)C(=O)N2	ALR inh 99
CCN(CCCNC(=O)c1[nH]c(C)c(C(C)=O)c1C)c1ccccc1	ALR inh 89
COc1cc(/C=N\NC(=O)CC(=O)NCCc2ccccc2)ccc1O	ALR inh 99
COc1cc(C(=O)c2ccccc2)c(OC)cc1C(=O)Nc1ccc(O)cc1	ALR inh 100
COc1cccc(NC(=O)N2CCCC2C(=O)Nc2cc(C)ccc2OC)c1 (stereo not given)	none (no result: ALR inh)
COC(CN(C(=O)CCl)C(C(=O)NC1CCCCC1)c1ccc(C)cc1)OC (stereo not given)	ALR inh 97
O=C(NCc1ccco1)c1cc(=O)c2ccccc2o1	none
Cc1ccc(NC2CCCN(C(=O)Cc3nonc3C)C2)cc1C (stereo not given)	ALR inh 99
O=C(N/N=C/c1ccccc1)c1n[nH]c2c1CCCC2	none
COc1ccc(CCn2c(C)cc(C(=O)COC(=O)c3ccc(NC(=O)CC#N)cc3)c2C)cc1	HCV core dimer 50
CCOc1ccc(N2C(=O)CC(SCc3nc4ccccc4[nH]3)C2=O)cc1 (stereo not given)	none
Nc1cccc2cnccc12	none
O=C(CN1C(=O)NC2NC(=O)NC21)N/N=C/c1ccccc1F (stereo not given)	none
CCc1ccc(OCC(=O)Nc2ccc3oc(=O)ccc3c2)cc1	none
N#CC1=C(N)Oc2n[nH]c(-c3ccccc3)c2C1c1cccnc1 (stereo not given)	none
CC1C(=O)NN=C1C(=O)N/N=C/c1ccco1 (stereo not given)	none
Cc1ccc(NC(=O)CSc2ncc3ccccn23)cc1C	ALR inh 99
COc1cc(NC(=O)c2cc3ccccc3cc2O)c(OC)cc1Cl	none
CC(=O)c1ccc(NC(=O)CSc2nnc(-c3ccco3)c(-c3ccco3)n2)cc1	ALR inh 99
COc1ccc(C(=O)N/C(=C/c2cccnc2)C(=O)N2CCN(C)CC2)cc1OC	none
CCCN1C(=O)c2ccc(C(=O)Nc3ccccc3C(=O)O)cc2C1=O	ALR inh 97
COc1ccc(CNc2nc3ccccc3n2CCN2CCOCC2)cc1	ALR inh 94

Compound activity from PubChem BioAssay.
